Common to all, as to type: in vivo, human
The nature of data set [1]: Steady-state galunisertib plasma pharmacokinetics. As to conditions: for AUC / Cmax: human, plasma, oral, geometric mean (CV %), steady state; for AUC: AUC(0-tau).
Data set [2] relates to patients with recurrent or refractory metastatic pancreatic cancer. The data set can be described thus: Dose finding, modified 3+3. As to conditions: co-administered with durvalumab 1500 mg Q4W; days 1–14 of a 28-day cycle. The procedure, abridged: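 Oral galunisertib was given on days 1–14 in escalating cohorts of 50 mg once daily, then 50, 80 or 150 mg twice daily, with durvalumab infused IV over 60 min. Cohorts of three expanded to six after one DLT in cycle 1 (28 days). DLT criteria: grade 4 haematological AE, febrile neutropenia, grade 3–4 irAE or non-haematological AE, <75% planned dose, or >2-week delay. MTD: DLT in <2 of six; otherwise RP2D = maximum study dose.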

A short description of data set [3]: Durvalumab immunogenicity. As to conditions: durvalumab 1500 mg Q4W in combination with galunisertib.

What is called AUC is the area under the concentration-time curve, a measure of exposure. One may read the Cmax as the highest concentration seen after dosing.

Entries after “also recorded” stand apart in the source; their conditions may differ.

Take `Cc1cccc(-c2nn3c(c2-c2ccnc4ccc(C(N)=O)cc24)CCC3)n1` [Galunisertib, galunisertib]: the “Time to maximum plasma concentration (mean concentration versus time profiles)” value in data set [1] (galunisertib 50, 80, and 150 mg two times per day) is at most 4 h. The AUC in data set [1] (tau=12 hours, galunisertib 50 mg two times per day + durvalumab 1500 mg Q4W) came to 813 ng·h/mL; in data set [1] (tau=12 hours, galunisertib 80 mg two times per day + durvalumab 1500 mg Q4W), 3150 ng·h/mL; in data set [1] (tau=12 hours, galunisertib 150 mg two times per day + durvalumab 1500 mg Q4W) it was 6120 ng·h/mL; in data set [1] (tau=24 hours, galunisertib 50 mg one time per day + durvalumab 1500 mg Q4W), 1630 ng·h/mL. The highest concentration (Cmax) in data set [1] (galunisertib 50 mg one time per day + durvalumab 1500 mg Q4W) is 424 ng/mL; in data set [1] (galunisertib 80 mg two times per day + durvalumab 1500 mg Q4W), 612 ng/mL; in data set [1] (galunisertib 150 mg two times per day + durvalumab 1500 mg Q4W) it was 1070 ng/mL. The “Recommended phase II dose (RP2D) of galunisertib” value in data set [2] is listed as 150 mg two times per day.
durvalumab: in data set [3], the “Anti-drug antibodies against durvalumab” value is recorded as “No anti-drug antibodies against durvalumab were detected; also recorded: immunogenicity was not observed”.

(Values after publication PMC7944986 (Journal for Immunotherapy of Cancer, 2021).)
